A selection: hits, their analogues and other compounds. The true share with any hit is near 4%.
TAAR1 ag: agonists of human TAAR1; 0.99% of 360,000 active; activation, % at 3 µM; CHO RD-HGA16 TAAR1, Fluo-8 calcium fluorescence; vehicle wells 0%, saturating PEA agonist 100%;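 active = activation above the mean activation of all test compounds in the run plus 3 SD, cut at about 38% in these data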
Target sequence (Q96RJ0 whole entry, looked up): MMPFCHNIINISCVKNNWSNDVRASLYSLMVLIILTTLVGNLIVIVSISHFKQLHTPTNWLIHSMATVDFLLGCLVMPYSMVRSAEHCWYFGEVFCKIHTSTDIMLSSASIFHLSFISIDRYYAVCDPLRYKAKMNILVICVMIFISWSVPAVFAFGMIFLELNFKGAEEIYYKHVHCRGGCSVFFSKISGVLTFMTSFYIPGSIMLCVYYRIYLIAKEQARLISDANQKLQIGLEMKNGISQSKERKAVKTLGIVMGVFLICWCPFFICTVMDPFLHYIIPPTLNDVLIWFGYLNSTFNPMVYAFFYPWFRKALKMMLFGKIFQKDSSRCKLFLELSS
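Signal – calcium-sensitive Fluo-8 signal, excitation 470-495, emission 515-575 nm · System – RD-HGA16 (CHO) cells co-expressing Gα16 and hTAAR1 · Incubation – 17-24 h seeding, 75 min 37 °C dye, 30 min RT · Compound dosing – 3 µM single concentration · Repeats – no replicates (n 1)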
OX1R antag-1: human HCRTR1 antagonism; CHO/OX1R cells, Fluo-8 calcium fluorescence, orexin A; inhibition, % at 5 µM; O43613; 0.43% of 330,000 active; AID 434989;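 active = inhibition above its plate's threshold, mean inhibition of all tested compounds on the plate plus 3 SD, cut at about 37% in these data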;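 also: 0% = orexin A challenge wells and 100% = SB-334867-A antagonist wells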
CHO parental Ca: counter-screen: ATP calcium response change in parental CHO cells | parental CHO-K1, ATP-induced calcium, Fluo-8 fluorescence | 0.63% of 330,000 active | inhibition, % at 5.6 µM;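 active = inhibition above that plate's mean sample inhibition plus 3 SD, cut at about 26% in these data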;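 also: 0% = ATP-challenged DMSO wells and 100% = DMSO wells without ATP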
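Material: Parental CHO cells | Reagent: ATP | Compound dosing: Single nominal dose of 5.6 µM per compound | Detection: Intracellular calcium via Fluo-8 no-wash fluorescent dye | Read-out: % inhibition of ATP-induced calcium mobilization | Benchmarks: Low control ATP plus DMSO, high control DMSO only | Replicates: Singlicate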
OX1R antag-2: OX1R (human) antagonism; O43613; OX1R-expressing cells, FRET antagonist read-out; inhibition, % at 6.6 µM; 1.8% of 330,000 active; AID 485270; in the data active = inhibition mostly above about 38%, no sharp cut-off; inactive = mostly below about 40%;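 also: 0% = agonist challenge alone and 100% = reference antagonist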
TAAR1 antag: antagonists of human TAAR1. 1.5% of 360,000 active. inhibition, % at 3 µM. Q96RJ0. CHO RD-HGA16 TAAR1, Fluo-8 calcium fluorescence, antagonist;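 active = inhibition above a per-plate cutoff, the mean inhibition of test compounds on that plate plus 3 SD, cut at about 49% in these data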;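 also: 0% = DMSO plus EC80 beta-PEA response and 100% = DMSO alone without agonist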
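Test system: hTAAR1-expressing CHO RD-HGA16 cells, Gα16-coupled; Probe or stimulus: EC80 β-phenethylamine stimulus; Compound dosing: single nominal final test compound concentration of 3 µM; Timing: 140 s kinetic read after compound, 140 s after agonist; Signal: Fluo-8 calcium-sensitive fluorescence; Measure: % inhibition of agonist calcium response; Controls: DMSO and EC80 PEA controls.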
nonsel antag count: nonselective antagonism, TAAR1 counter-screen | 77% of 2,400 active | shares compounds with TAAR1 antag | inhibition, % at 3 µM | counterscreen cell line, calcium fluorescence, antagonist mode; in the data active = inhibition above about 22%;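 also: CHO-Ga16 host cells stimulated with ATP at an EC80 level; 0% = agonist EC80 plus vehicle and 100% = vehicle without agonist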
TAAR1 ant conf: human TAAR1 antagonism, confirmed; shares compounds with TAAR1 antag; inhibition, % at 3 µM; AID 651785; 40% of 2,400 active; TAAR1-expressing cells, fluorescence antagonist read-out; in the data active = inhibition above about 49%;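 also: CHO-Ga16 host cells challenged with agonist PEA near its EC80; 0% = agonist at EC80 plus vehicle and 100% = vehicle with no agonist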
Ga16 nonsel ag: nonselective Ga16 agonist in TAAR1 antagonist counter-screen; shares compounds with TAAR1 antag; Ga16-expressing cells, calcium fluorescence, agonist counterscreen; activation, % at 3 µM; 18% of 2,400 active; in the data active = activation above about 12%;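 also: 0% = vehicle wells and 100% = saturating stimulus response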
TAAR1 ag count: TAAR1 agonism, antagonist counter-screen; shares compounds with TAAR1 antag; hTAAR1 cell line, fluorescence activation, agonist mode; activation, % at 3 µM; 2% of 2,400 active; in the data active = activation above about 37%;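 also: CHO cells stably expressing TAAR1 with calcium dye readout; 0% = DMSO vehicle and 100% = full agonist response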
Active calls of the source: *; · = not tested or not shown.

SMILES	TAAR1 ag	OX1R antag-1	CHO parental Ca	OX1R antag-2	TAAR1 antag	nonsel antag count	TAAR1 ant conf	Ga16 nonsel ag	TAAR1 ag count
CC(=O)Nc1ccc(S(=O)(=O)NCC(=O)OCC(=O)NCc2ccco2)cc1	-2	-4	-5	11	100*	2	2	1	2
CCN1C(=O)C(CC(=O)Nc2ccc(OC)cc2)N(CCc2ccccc2F)C1=S (stereo not given)	20	-2	-10	2	75*	31*	41	8	9
Cc1c(C(=O)Nc2ccc(F)cc2)oc2ccc(S(=O)(=O)N3CCC4(CC3)OCCO4)cc12	24	3	12	8	62*	40*	50*	12*	9
COc1cccc(-c2oc3c(c2C(=O)OCCN2CCCCC2)C(O)CCC3)c1 (stereo not given)	0	·	·	·	0	·	·	·	·
CCOc1ccc(NC(=O)CCC(=O)c2ccc(OC)cc2)cc1	0	-8	-18	-6	-22	·	·	·	·
O=C(NCCOc1ccc(F)cc1)c1ccccc1SCc1ccccc1	10	-21	-3	21	60*	30*	53*	7	3
COc1ccc(-c2cc(C(=O)OCC(=O)N3CCCC3)c3ccccc3n2)cc1	6	-22	-22	27	15	·	·	·	·
N#Cc1nc(Nc2cccc(Cl)c2)c2ncn(C3CCCC3)c2n1	19	-14	-29	7	75*	22*	32	2	2
CC(C)[C@H](NC(=O)c1ccccc1)C(=O)OCc1nc2scc(-c3ccccc3)c2c(=O)[nH]1	13	7	13	20	73*	36*	55*	11	14
CN(Cc1cnn(C)c1)C(=O)c1cc(COc2c(F)cccc2F)on1	8	-9	-6	13	105*	4	1	0	1
COc1cc2cnc(-c3ccccc3)c(-c3cccc(C(F)(F)F)c3)c2cc1OC	9	-19	-32	11	51*	15	19	2	2
O=C(Cc1c[nH]c2ccccc12)Nc1ccc(Nc2cccnc2)c(-c2cccc(Cl)c2)c1	12	·	·	·	72*	29*	45	7	4
O=C(Nc1ccc(F)c(Cl)c1)NC1CC1	2	4	-2	4	105*	-5	2	10	15
COc1cc(O)c(CC=C(C)C)c(O)c1C(=O)CCc1ccc(O)cc1	26	36	39*	9	89*	44*	61*	16*	23
CCOC(=O)c1c(C)[nH]c(C)c1C(=O)COC(=O)/C=C/c1ccc(OC(F)F)cc1	6	-12	-12	21	52*	34*	40	7	2
C[C@H](O)[C@@H]1C(=O)N2CCc3c([nH]c4c(-c5ccccc5)cccc34)[C@@H]2C[C@@H]1N(C)C(=O)Nc1ccccc1	9	·	·	·	54*	31*	26	5	4
O=C(Nc1nc(-c2ccccn2)cs1)C1COc2ccccc2O1 (stereo not given)	8	-8	-16	10	105*	22*	33	6	3
COc1ccc(C)cc1N/C(N)=N/c1nc(C)cc(C)n1	18	-19	-13	8	-11	·	·	·	·
Cc1ccc(C)c(N2CCN(C(=O)c3ccc(CS(=O)(=O)c4ccccc4C)o3)CC2)c1	16	-23	-18	12	64*	37*	51*	7	6
CC(=O)Nc1ccc(S(=O)(=O)NC2CC(=O)N(c3ccc4c(c3)OCCO4)C2)cc1 (stereo not given)	1	-3	-11	21	-13	·	·	·	·
CCC(=O)Nc1c2c(nn1-c1ccc(F)cc1)CS(=O)(=O)C2	5	8	-1	10	-18	·	·	·	·
Cc1ccc2nc(-c3cccc(-c4cccc(Cl)c4)c3)c(NCc3ccccc3)n2c1	10	-9	4	27	73*	32*	33	2	3
O=C(CSc1c(Cl)cccc1Cl)N1CCC(c2nc3ccccc3s2)CC1	18	9	0	33	59*	44*	50*	12*	11
CCSc1nnc(NC(=O)NC(C)(C(F)(F)F)C(F)(F)F)s1	6	-3	-1	17	24	·	·	·	·
CC1CCCN(C(=O)c2cccc(S(=O)(=O)NCc3ccccc3)c2)C1 (stereo not given)	5	·	·	·	-17	·	·	·	·
SMILES	TAAR1 ag	OX1R antag-1	CHO parental Ca	OX1R antag-2	TAAR1 antag	nonsel antag count	TAAR1 ant conf	Ga16 nonsel ag	TAAR1 ag count
Cc1cccn2c(=O)c3cc(C#N)c(=NC(=O)c4ccncc4)n(CCCOC(C)C)c3nc12	1	-16	-10	47	-7	·	·	·	·
Fc1ccc2nc(C3CCN(Cc4nc(CC5CC5)no4)CC3)[nH]c2c1	-1	-27	-13	6	-8	·	·	·	·
CCOC(=O)c1ccc(Nc2nc(C)cc(C)n2)cc1	1	·	·	·	-3	·	·	·	·
N#C[C@H](N)[C@H]1O[C@@H](n2ccc(=O)[nH]c2=O)[C@H](O)[C@@H]1O	1	·	·	·	-36	·	·	·	·
O=C(Nc1ccccc1F)c1coc(=O)c(Br)c1	5	-5	-6	30	-12	·	·	·	·
CCOC(=O)C(C#N)(Cc1ccc2ccccc2n1)Cc1ccc2ccccc2n1	11	·	·	·	64*	30*	44	8	5
O=C(/C=C/c1ccccc1)Nc1ccc(N2CCCCC2)cc1	23	-3	7	30	69*	30*	65*	28*	61*
C=CCOn1c(=O)c(-c2ccc(Cl)cc2)[n+]([O-])c2ccccc21	0	·	·	·	-29	·	·	·	·
COc1ccc(NC(=O)COc2coc(CN3CCN(c4ccccc4)CC3)cc2=O)cc1	8	-23	-14	5	-26	·	·	·	·
COc1ccc(Nc2nc(N)c([N+](=O)[O-])c(N3CCOCC3)n2)cc1	6	-34	-47	23	31	·	·	·	·

Source: PubChem (The Scripps Research Institute Molecular Screening Center)
